Data published in ChEMBL document CHEMBL1123503, “Synthesis and biological activity of 3-amino-5-(3,5-diamino-6-chloropyrazin-2-yl)-1,2,4-oxadiazole: an amiloride prodrug” (1986).
Where “and” joins values, the source holds several entries; their conditions need not be identical. Equal values may be shown once.

Assays:
Rattus norvegicus [1] = assay: Urine volumes in Sprague-Dawley rats was determined at time period of 0-5 hours at 27 mg/kg; type: functional
Outline: (§1)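 Female Sprague-Dawley rats weighing 160-170 g were dosed orally at 3, 9, 27 or 81 mg/kg, housed three per cage, with three cages per dose. Urinary Na+, K+ and Cl- (mequiv × 100) and urine volume (mL) were measured over 0-5 h and 0-24 h after dosing. A placebo group was run alongside.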

Rattus norvegicus [2] = assay: Compound was evaluated for diuretic activity determined by the ability to induce electrolytic excretion (K+) at a time period of 0-24 hr for dose 81 mg/kg; type: functional, Urine; set-up: unit: mequiv × 100; outline: as §1
Rattus norvegicus [3] = assay: Compound was evaluated for diuretic activity determined by the ability to induce electrolytic excretion (Na+) at a time period of 0-24 hr for dose 81 mg/kg; type: functional, Urine; outline: as §1
Rattus norvegicus [4] = assay: Compound was evaluated for diuretic activity determined by the ability to induce electrolytic excretion (Cl-) at a time period of 0-24 hr for dose 27 mg/kg; type: functional, Urine; outline: as §1
Rattus norvegicus [5] = assay: Urine volumes in Sprague-Dawley rats was determined at time period of 0-5 hours at 3 mg/kg; type: functional; outline: as §1
Rattus norvegicus [6] = assay: Compound was evaluated for diuretic activity determined by the ability to induce electrolytic excretion (K+) at a time period of 0-5 hr for dose 81 mg/kg; type: functional, Urine; outline: as §1
Rattus norvegicus [7] = assay: Compound was evaluated for diuretic activity determined by the ability to induce electrolytic excretion (K+) at a time period of 0-5 hr for dose 3 mg/kg; type: functional, Urine; outline: as §1
Rattus norvegicus [8] = assay: Compound was evaluated for diuretic activity determined by the ability to induce electrolytic excretion (Cl-) at a time period of 0-5 hr for dose 9 mg/kg; type: functional, Urine; outline: as §1
Rattus norvegicus [9] = assay: Compound was evaluated for diuretic activity determined by the ability to induce electrolytic excretion (Cl-) at a time period of 0-5 hr for dose 3 mg/kg; type: functional, Urine; outline: as §1
Rattus norvegicus [10] = assay: Compound was evaluated for diuretic activity determined by the ability to induce electrolytic excretion (Na+) at a time period of 0-5 hr for dose 27 mg/kg; type: functional, Urine; outline: as §1
Rattus norvegicus [11] = assay: Compound was evaluated for diuretic activity determined by the ability to induce electrolytic excretion (Cl-) at a time period of 0-24 hr for dose 81 mg/kg; type: functional, Urine; outline: as §1
Rattus norvegicus [12] = assay: Compound was evaluated for diuretic activity determined by the ability to induce electrolytic excretion (Na+) at a time period of 0-24 hr for dose 9 mg/kg; type: functional, Urine; outline: as §1
Rattus norvegicus [13] = assay: Compound was evaluated for diuretic activity determined by the ability to induce electrolytic excretion (K+) at a time period of 0-5 hr for dose 9 mg/kg; type: functional, Urine; outline: as §1
Rattus norvegicus [14] = assay: Urine volumes in Sprague-Dawley rats was determined at time period of 0-5 hours at 9 mg/kg; type: functional; outline: as §1
Rattus norvegicus [15] = assay: Compound was evaluated for diuretic activity determined by the ability to induce electrolytic excretion (K+) at a time period of 0-24 hr for dose 27 mg/kg; type: functional, Urine; outline: as §1
Rattus norvegicus [16] = assay: Compound was evaluated for diuretic activity determined by the ability to induce electrolytic excretion (Na+) at a time period of 0-5 hr for dose 81 mg/kg; type: functional, Urine; outline: as §1
Rattus norvegicus [17] = assay: Compound was evaluated for diuretic activity determined by the ability to induce electrolytic excretion (K+) at a time period of 0-24 hr for dose 9 mg/kg; type: functional, Urine; outline: as §1
Rattus norvegicus [18] = assay: Compound was evaluated for diuretic activity determined by the ability to induce electrolytic excretion (Cl-) at a time period of 0-24 hr for dose 9 mg/kg; type: functional, Urine; outline: as §1
Rattus norvegicus [19] = assay: Urine volumes in Sprague-Dawley rats was determined at time period of 0-5 hours at 81 mg/kg; type: functional; outline: as §1
Rattus norvegicus [20] = assay: Compound was evaluated for diuretic activity determined by the ability to induce electrolytic excretion (Na+) at a time period of 0-24 hr for dose 3 mg/kg; type: functional, Urine; outline: as §1
Rattus norvegicus [21] = assay: Compound was evaluated for diuretic activity determined by the ability to induce electrolytic excretion (K+) at a time period of 0-5 hr for dose 27 mg/kg; type: functional, Urine; outline: as §1
Rattus norvegicus [22] = assay: Compound was evaluated for diuretic activity determined by the ability to induce electrolytic excretion (Na+) at a time period of 0-5 hr for dose 3 mg/kg; type: functional, Urine; outline: as §1
Rattus norvegicus [23] = assay: Compound was evaluated for diuretic activity determined by the ability to induce electrolytic excretion (Na+) at a time period of 0-5 hr for dose 9 mg/kg; type: functional, Urine; outline: as §1
Rattus norvegicus [24] = assay: Compound was evaluated for diuretic activity determined by the ability to induce electrolytic excretion (Na+) at a time period of 0-24 hr for dose 27 mg/kg; type: functional, Urine; outline: as §1
Rattus norvegicus [25] = assay: Compound was evaluated for diuretic activity determined by the ability to induce electrolytic excretion (Cl-) at a time period of 0-24 hr for dose 3 mg/kg; type: functional, Urine; outline: as §1
Rattus norvegicus [26] = assay: Compound was evaluated for diuretic activity determined by the ability to induce electrolytic excretion (K+) at a time period of 0-24 hr for dose 3 mg/kg; type: functional, Urine; outline: as §1
Rattus norvegicus [27] = assay: Compound was evaluated for diuretic activity determined by the ability to induce electrolytic excretion (Cl-) at a time period of 0-5 hr for dose 27 mg/kg; type: functional, Urine; outline: as §1
Rattus norvegicus [28] = assay: Compound was evaluated for diuretic activity determined by the ability to induce electrolytic excretion (Cl-) at a time period of 0-5 hr for dose 81 mg/kg; type: functional, Urine; outline: as §1
Rattus norvegicus [29] = assay: Compound was evaluated for diuretic activity determined by the to induce electrolytic excretion (Cl-) at a time period of 0-24 hr for dose 81 mg/kg; type: functional, Urine; outline: as §1
Rattus norvegicus [30] = assay: Urine volumes was determined in Sprague-Dawley rats at time period of 0-5 hours at 3 mg/kg; type: functional
Outline: (§2)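 Female Sprague-Dawley rats (160-170 g) were dosed orally at 3-81 mg/kg, with a placebo group. Housing was three rats per cage and three cages per dose. Urinary Na+, K+ and Cl- (mequiv × 100) and urine volume were measured over 0-5 h and 0-24 h.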

Rattus norvegicus [31] = assay: Urine volumes was determined in Sprague-Dawley rats at time period of 0-5 hours at 81 mg/kg; type: functional; outline: as §2
Rattus norvegicus [32] = assay: Urine volumes was determined in Sprague-Dawley rats at time period of 0-5 hours at 27 mg/kg; type: functional; outline: as §2
Rattus norvegicus [33] = assay: Urine volumes was determined in Sprague-Dawley rats at time period of 0-5 hours at 9 mg/kg; type: functional; outline: as §2
Canis familiaris [34] = assay: Diuretic activity in mongrel dog was determined by the ability to induce electrolytic excretion (Na+) at a time period of 0-5 hr after administration of 5 mg/kg dose.
Canis familiaris [35] = assay: Compound was evaluated for percentage recovery from urine after administration of 0.1 mg/kg dose; type: functional, organism-based; set-up: dose 0.1 mg/kg; conditions: Canis lupus familiaris
Outline: (§3)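 Catheterized mongrel dogs (average 14-16 kg, 6 per group) were given oral doses of 0.1-1.0 mg/kg. Urine was collected at 0-6 h and 6-24 h. Each 1-mL aliquot was partitioned between saturated Na2CO3 and ethyl acetate, and the organic phase was back-extracted into 0.5 N HCl. Amiloride in the acid phase was read spectrofluorometrically (excitation 365 nm, emission 420 nm). Results are mean ± SD, with % recovery.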

Rattus norvegicus [36] = assay: Urine volumes in Sprague-Dawley rats was determined at time period of 0-5 hours dose 27 mg/kg; type: functional; outline: as §1
Rattus norvegicus [37] = assay: Urine volumes in Sprague-Dawley rats was determined at time period of 0-5 hours dose 3 mg/kg; type: functional; outline: as §1
Canis familiaris [38] = assay: Diuretic activity in mongrel dog was determined by the ability to induce electrolytic excretion (CL-) at a time period of 0-5 hr after administration of 5 mg/kg dose.
Canis familiaris [39] = assay: Compound was evaluated for urinary levels (mg) after administration at time period
Rattus norvegicus [40] = assay: Urine volumes in Sprague-Dawley rats was determined at time period of 0-5 hours dose 9 mg/kg; type: functional; outline: as §1
Canis familiaris [41] = assay: Compound was evaluated for percentage recovery from urine after administration of 0.3 mg/kg dose; type: functional, organism-based; set-up: dose 0.3 mg/kg; conditions: Canis lupus familiaris; outline: as §3
Rattus norvegicus [42] = assay: Compound was evaluated for diuretic activity determined by the ability of to induce electrolytic excretion (Cl-) at a time period of 0-24 hr for dose 3 mg/kg; type: functional, Urine; outline: as §1
Canis familiaris [43] = assay: Diuretic activity in mongrel dog was determined by the ability to induce electrolytic excretion (K+) at a time period of 0-5 hr after administration of 5 mg/kg dose.
Rattus norvegicus [44] = assay: Urine volumes in Sprague-Dawley rats was determined at time period of 0-5 hours dose 81 mg/kg; type: functional; outline: as §1
Rattus norvegicus [45] = assay: Compound was evaluated for diuretic activity to induce electrolytic excretion (Cl-) at a time period of 0-24 hr for dose 3 mg/kg; type: functional, Urine; outline: as §2
Rattus norvegicus [46] = assay: Urine volumes was determined at time period of 0-5 hours for dose 27 mg/kg; type: functional; outline: as §2
Rattus norvegicus [47] = assay: Urine volumes was determined at time period of 0-5 hours for dose 9 mg/kg; type: functional; outline: as §2

Row | Compound | Diuretic effect (Rattus norvegicus [2]) | Diuretic effect (Rattus norvegicus [3]) | Diuretic effect (Rattus norvegicus [4]) | Diuretic effect (Rattus norvegicus [6]) | Diuretic effect (Rattus norvegicus [7]) | Diuretic effect (Rattus norvegicus [8]) | Diuretic effect (Rattus norvegicus [9]) | Diuretic effect (Rattus norvegicus [10]) | Diuretic effect (Rattus norvegicus [12]) | Diuretic effect (Rattus norvegicus [13]) | Diuretic effect (Rattus norvegicus [15]) | Diuretic effect (Rattus norvegicus [16]) | Diuretic effect (Rattus norvegicus [17]) | Diuretic effect (Rattus norvegicus [18]) | Diuretic effect (Rattus norvegicus [20]) | Diuretic effect (Rattus norvegicus [21]) | Diuretic effect (Rattus norvegicus [22]) | Diuretic effect (Rattus norvegicus [23]) | Diuretic effect (Rattus norvegicus [24]) | Diuretic effect (Rattus norvegicus [26]) | other results
1 | C[n+]1oc(-c2nc(Cl)c(N)nc2N)nc1N.[I-] | 96 | 433 | 277 | 7 | 3 | 39 | 28 | 104 | 296 | 2 | 89 | 135 | 92 | 204 | 281 | 4 | 17 | 79 | 389 | 139 | Urine volume (Rattus norvegicus [1]): 27 mL; Urine volume (Rattus norvegicus [5]): 25 mL; Diuretic effect (Rattus norvegicus [11]): 326; Urine volume (Rattus norvegicus [14]): 25 mL; Urine volume (Rattus norvegicus [19]): 29 mL; Diuretic effect (Rattus norvegicus [25]): 203; Diuretic effect (Rattus norvegicus [27]): 49; Diuretic effect (Rattus norvegicus [28]): 95
2 | CN(C)c1nc(N)c(-c2nc(N)[n+](C)o2)nc1Cl.[I-] | 68 | 389 | 209 | 5 | 2 | 35 | 37 | 100 | 224 | 2 | 62 | 154 | 97 | 169 | 185 | 6 | 55 | 60 | 299 | 114 | Diuretic effect (Rattus norvegicus [29]): 322; Urine volume (Rattus norvegicus [30]): 26 mL; Urine volume (Rattus norvegicus [31]): 31 mL; Urine volume (Rattus norvegicus [32]): 29 mL; Diuretic effect (Rattus norvegicus [25]): 153; Urine volume (Rattus norvegicus [33]): 27 mL; Diuretic effect (Rattus norvegicus [27]): 56; Diuretic effect (Rattus norvegicus [28]): 95
3 | Nc1noc(-c2nc(Cl)c(N)nc2N)n1 | 72 | 396 | 258 | 5 | 7 | 35 | 36 | 67 | 269 | 4 | 79 | 135 | 102 | 235 | 184 | 4 | 64 | 69 | 292 | 79 | Diuretic effect (Canis familiaris [34]): 6.5; Recovery (Canis familiaris [35]): 36.2% and 22.4%; Urine volume (Rattus norvegicus [36]): 26 mL; Diuretic effect (Rattus norvegicus [11]): 344; Urine volume (Rattus norvegicus [37]): 24 mL; Diuretic effect (Canis familiaris [38]): 4.3; Urinary level (Canis familiaris [39]): 0.42 mg; Urine volume (Rattus norvegicus [40]): 28 mL; Recovery (Canis familiaris [41]): 24.2%; Diuretic effect (Rattus norvegicus [42]): 152; Diuretic effect (Canis familiaris [43]): 0.9; Diuretic effect (Rattus norvegicus [27]): 32; Urine volume (Rattus norvegicus [44]): 25 mL; Diuretic effect (Rattus norvegicus [28]): 73
4 | N=C(N)NC(=O)c1nc(Cl)c(N)nc1N [AMILORIDE] | 47 | 458 | 180 | 6 | 5 | 96 | 90 | 180 | 207 | 6 | 82 | 158 | 67 | 176 | 153 | 7 | 156 | 162 | 206 | 83 | Recovery (Canis familiaris [35]): 41.4% and 40%; Diuretic effect (Rattus norvegicus [45]): 139; Urine volume (Rattus norvegicus [30]): 35 mL; Diuretic effect (Rattus norvegicus [11]): 328; Diuretic effect (Rattus norvegicus [46]): 3.4; Urinary level (Canis familiaris [39]): 0.41 mg; Recovery (Canis familiaris [41]): 29.3%; Urine volume (Rattus norvegicus [31]): 28 mL; Urine volume (Rattus norvegicus [32]): 36 mL; Diuretic effect (Rattus norvegicus [47]): 1; Urine volume (Rattus norvegicus [33]): 33 mL; Diuretic effect (Rattus norvegicus [27]): 105; Diuretic effect (Rattus norvegicus [28]): 93
